According to ChEMBL document CHEMBL1156158, “Praziquantel analogs with activity against juvenile Schistosoma mansoni” (Bioorg Med Chem Lett, 2010):
≈ marks a conversion by molar mass, not a printed value. Calls of active or inactive are those of the source. No cut-off for these calls is given here.

Tests used:
Schistosoma mansoni [1] = assay: Antischistosomal activity in adult Schistosoma mansoni infected in mouse assessed as total worm reduction at 400 mg/kg, po after 28 days; format: functional; set-up: scale not given: the % may be the effect or the level left
In short: (§1)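 Mice were infected with about 80 cercariae on day 0. A single oral dose was given, dissolved or suspended in 3% ethanol/7% Tween 80 vehicle: groups of three mice on day 21 (juvenile) and groups of five on day 49 (adult). Mice were killed by CO₂ 28 days after treatment and dissected for total and female worm counts versus vehicle controls. Medians were compared by Kruskal–Wallis test.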

Schistosoma mansoni [2] = assay: Antischistosomal activity in adult Schistosoma mansoni infected in mouse assessed as female worm reduction at 400 mg/kg, po after 28 days; format: functional; set-up: scale not given: the % may be the effect or the level left; in short: as §1
Schistosoma mansoni [3] = assay: Antischistosomal activity against adult Schistosoma mansoni assessed as morphological changes at 10 ug/ml after 120 hrs; format: functional, organism-based
In short: (§2)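 Adult worms were recovered from infected mice by portal perfusion with warm DMEM containing 2 mM L-glutamine, penicillin/streptomycin, 20 mM Hepes and heparin. Host red cells were removed and the worms moved to DMEM with 10% FCS, glutamine and antibiotics. Compounds were added from 10 mg/mL DMSO stocks. At 120 h, motility disturbances and morphological changes were scored.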

Schistosoma mansoni [4] = assay: Antischistosomal activity against adult Schistosoma mansoni assessed as motility reduction at 10 ug/ml after 120 hrs; format: functional; set-up: scale not given: the % may be the effect or the level left; in short: as §2
Schistosoma mansoni [5] = assay: Antischistosomal activity in juvenile Schistosoma mansoni infected in mouse assessed as female worm reduction at 400 mg/kg, po after 28 days; format: functional; set-up: scale not given: the % may be the effect or the level left; in short: as §1
Schistosoma mansoni [6] = assay: Antischistosomal activity in juvenile Schistosoma mansoni infected in mouse assessed as total worm reduction at 400 mg/kg, po after 28 days; format: functional; set-up: scale not given: the % may be the effect or the level left; in short: as §1
Liver microsomes = assay: Metabolic stability in human liver microsomes at 1 uM after 120 mins by LC-MS/MS; format: ADME, Microsome; settings: 2 h
In short: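 Compound at 1 µM was incubated at 37 °C with 0.5 mg/mL microsomes. Reactions were started with an NADPH-regenerating system and stopped with ice-cold MeOH. Loss of parent compound over 120 min was followed by LC–MS/MS.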

Schistosoma mansoni [7] = assay: Antischistosomal activity against adult Schistosoma mansoni; format: functional, organism-based
Schistosoma mansoni [8] = assay: Antischistosomal activity in juvenile Schistosoma mansoni infected in mouse assessed as female worm reduction at 200 mg/kg, po after 28 days; format: functional; set-up: scale not given: the % may be the effect or the level left
In short: (§3)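 Mice infected with ca. 80 S. mansoni cercariae on day 0; single oral dose given on day 21 post-infection (juvenile stage) in 3% ethanol/7% Tween 80 vehicle, groups of three mice. Sacrificed by CO₂ 28 days post-treatment and dissected; total and female worm reduction rates versus vehicle controls, Kruskal–Wallis test comparing medians.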

Schistosoma mansoni [9] = assay: Antischistosomal activity in juvenile Schistosoma mansoni infected in mouse assessed as total worm reduction at 200 mg/kg, po after 28 days; format: functional; set-up: scale not given: the % may be the effect or the level left; in short: as §3

Stability (Liver microsomes)	IC50 (Schistosoma mansoni [7])	Compound	Activity (Schistosoma mansoni [1])	Activity (Schistosoma mansoni [2])	Activity (Schistosoma mansoni [3])	Activity (Schistosoma mansoni [4])	Activity (Schistosoma mansoni [5])	Activity (Schistosoma mansoni [6])	Activity (Schistosoma mansoni [8])	Activity (Schistosoma mansoni [9])
–	–	O=C(N1CCCCC1)N1CC(=O)N2CCc3ccccc3C2C1 (stereo not drawn)	1%	9%	Active	38%	34%	27%	–	–
Stable	–	O=C(N1CCC(F)(F)CC1)N1CC(=O)N2CCc3ccccc3C2C1 (stereo not drawn)	12%	0%	inactive	0%	38%	38%	–	–
–	–	O=C(N1CCNCC1)N1CC(=O)N2CCc3ccccc3C2C1 (stereo not drawn)	0%	0%	inactive	0%	23%	25%	–	–
–	0.37 µg/mL (≈ 1.18 µM)	O=C(C1CCCCC1)N1CC(=O)N2CCc3ccccc3C2C1 (stereo not drawn) [PRAZIQUANTEL]	96%	98%	Active	100%	18%	7%	–	–
–	–	O=C1CN(C(=O)C23CC4CC(CC(C4)C2)C3)CC2c3ccccc3CCN12 (stereo not drawn)	0%	0%	inactive	0%	56%	42%	–	–
–	–	O=C1CN(C(=O)[C@H]2CC[C@]3(CC2)OO[C@]2(O3)C3CC4CC(C3)CC2C4)CC2c3ccccc3CCN12 (stereo partly drawn)	0%	0%	inactive	0%	0%	0%	–	–
Stable	–	O=C(C1CCC(F)(F)CC1)N1CC(=O)N2CCc3ccccc3C2C1 (stereo not drawn)	40%	39%	Active	25%	44%	38%	–	–
–	–	O=C1CN(C(=O)[C@H]2CC[C@]3(CC2)OO[C@]2(O3)C3CC4CC(C3)CC2C4)CCN1	1%	13%	inactive	0%	–	–	85%	85%
–	–	O=C1CCC(C(=O)N2CC(=O)N3CCc4ccccc4C3C2)CC1 (racemic)	79%	81%	Active	0%	41%	25%	–	–
–	–	O=C(N1CCOCC1)N1CC(=O)N2CCc3ccccc3C2C1 (stereo not drawn)	0%	0%	inactive	0%	22%	14%	–	–
